Laboratory results published in ChEMBL document CHEMBL1122697, “Resolved 3-(3-hydroxyphenyl)-N-n-propylpiperidine and its analogues: central dopamine receptor activity” (1984).

Tests used:
Rattus norvegicus [1] = organism: Rattus norvegicus; assay: Half-maximal decrease of DOPA accumulation upon reserpine pretreatment in the corpus striatum of rat brain; assay type: functional
Rattus norvegicus [2] = assay: Motor activity with reserpine pretreatment at dose 265 umol/kg; assay type: functional
Rattus norvegicus [3] = assay: Effect on HVA level in rat brain limbic regions at a dose of 27 uM/kg sc 60 min before death; assay type: functional, organism-based
Outline: (§1)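 They were killed 60 min later. DOPAC and HVA were measured by HPLC in limbic and striatal brain portions. Values are percent of control means ± standard error of the mean.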

Rattus norvegicus [4] = assay: Half-maximal decrease of DOPA accumulation (no reserpine pretreatment) in the limbic system of rat brain at dose 3.9 uM/kg; assay type: functional; set-up: scale not given: the % may be the effect or the level left
Outline: (§2)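 Male Sprague-Dawley rats (200-300 g), not pretreated, received the drug sc in the neck, dissolved in saline. NSD 1015 (100 mg/kg) followed 35 min later. Dopa accumulation was measured in limbic and striatal portions. […] Statistics by Student's t test.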

Rattus norvegicus [5] = organism: Rattus norvegicus; assay: Low dose of compound giving significant reduction and increase in motor activity without pretreatment was determined; motor activity 53% of control was observed at the lowest dose; assay type: functional
Outline: (§3)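 Non-pretreated male Sprague-Dawley rats received the compound sc in the neck (n = 4). They were placed singly in test cages and put into motility meters 5 min later. Motor activity was recorded over 5-35 min. The dose reported is the lowest giving a significant reduction or increase in activity, expressed as percent of controls.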

Rattus norvegicus [6] = assay: Effect on HVA level in rat brain striatum regions at a dose of 27 uM/kg sc 60 min before death; assay type: functional, organism-based; outline: as §1
Rattus norvegicus [7] = assay: Motor activity with reserpine pretreatment at dose 53 uM/kg; assay type: functional
Rattus norvegicus [8] = assay: Half-maximal decrease of DOPA accumulation (no reserpine pretreatment) in the striatum of rat brain at dose 0.98 uM/kg; assay type: functional; set-up: scale not given: the % may be the effect or the level left; outline: as §2
Rattus norvegicus [9] = assay: (§4) Effect on DOPAC level in limbic system of rat brain at a dose of 27 uM/kg sc 60 min before death; assay type: functional, organism-based
Outline: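 Male Sprague-Dawley rats (200-300 g) got a single sc dose of 27 μmol/kg, dissolved in saline. They were killed 60 min later. DOPAC and HVA were measured by HPLC in limbic and striatal brain portions. Values are percent of control means ± standard error of the mean.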

Rattus norvegicus [10] = assay: Effect on DOPAC level in rat brain striatum regions at a dose of 27 uM/kg sc 60 min before death; assay type: functional, organism-based; outline: as §1
Rattus norvegicus [11] = assay: Motor activity with reserpine pretreatment at dose 3.3 uM/kg; assay type: functional
Rattus norvegicus [12] = assay: Half-maximal decrease of DOPA accumulation (no reserpine pretreatment) in the limbic system of rat brain at dose 0.98 uM/kg; assay type: functional; set-up: scale not given: the % may be the effect or the level left; outline: as §2
Rattus norvegicus [13] = assay: Half-maximal decrease of DOPA accumulation (no reserpine pretreatment) in the striatum of rat brain at dose 0.24 uM/kg; assay type: functional; set-up: scale not given: the % may be the effect or the level left; outline: as §2
Rattus norvegicus [14] = organism: Rattus norvegicus; assay: […] without pretreatment was determined; motor activity 137% of control was observed at the highest dose; assay type: functional
Rattus norvegicus [15] = organism: Rattus norvegicus; assay: Low dose of compound giving significant reduction and increase in motor activity without pretreatment was determined; motor activity 41% of control was observed at the lowest dose; assay type: functional; outline: as §3
Rattus norvegicus [16] = assay: as §4; assay type: functional, organism-based; outline: as §1; remark: listed apart in the source
Rattus norvegicus [17] = organism: Rattus norvegicus; assay: High dose of compound giving significant reduction and increase in motor activity without pretreatment was determined; motor activity 92% of control was observed at the highest dose; assay type: functional; outline: as §3
Rattus norvegicus [18] = organism: Rattus norvegicus; assay: Low dose of compound giving significant reduction and increase in motor activity without pretreatment was determined; motor activity 58% of control was observed at the lowest dose; assay type: functional; outline: as §3
Rattus norvegicus [19] = assay: Half-maximal decrease of DOPA accumulation (no reserpine pretreatment) in the striatum of rat brain at dose 3.7 uM/kg; assay type: functional; set-up: scale not given: the % may be the effect or the level left; outline: as §2
Rattus norvegicus [20] = assay: Half-maximal decrease of DOPA accumulation (no reserpine pretreatment) in the limbic system of rat brain at dose 3.7 uM/kg; assay type: functional; set-up: scale not given: the % may be the effect or the level left; outline: as §2
Rattus norvegicus [21] = organism: Rattus norvegicus; assay: Half-maximal decrease of DOPA accumulation upon reserpine pretreatment in the limbic system of rat brain; assay type: functional
Rattus norvegicus [22] = assay: Half-maximal decrease of DOPA accumulation (no reserpine pretreatment) in the limbic system of rat brain at dose 227 uM/kg; assay type: functional; set-up: scale not given: the % may be the effect or the level left; outline: as §2
Rattus norvegicus [23] = organism: Rattus norvegicus; assay: […] without pretreatment was determined; motor activity 40% of control was observed at the highest dose; assay type: functional
Rattus norvegicus [24] = assay: Motor activity with reserpine pretreatment at dose 100 uM/kg; assay type: functional
Rattus norvegicus [25] = assay: Half-maximal decrease of DOPA accumulation (no reserpine pretreatment) in the striatum of rat brain at dose 227 uM/kg; assay type: functional; set-up: scale not given: the % may be the effect or the level left; outline: as §2
Rattus norvegicus [26] = assay: Half-maximal decrease of DOPA accumulation (no reserpine pretreatment) in the limbic system of rat brain at dose 0.8 uM/kg; assay type: functional; set-up: scale not given: the % may be the effect or the level left; outline: as §2
Rattus norvegicus [27] = assay: Motor activity with reserpine pretreatment at dose 13 uM/kg; assay type: functional
Rattus norvegicus [28] = assay: Half-maximal decrease of DOPA accumulation (no reserpine pretreatment) in the striatum of rat brain at dose 0.8 uM/kg; assay type: functional; set-up: scale not given: the % may be the effect or the level left; outline: as §2
Rattus norvegicus [29] = organism: Rattus norvegicus; assay: Low dose of compound giving significant reduction and increase in motor activity without pretreatment was determined; motor activity 75% of control was observed at the lowest dose; assay type: functional; outline: as §3
Rattus norvegicus [30] = organism: Rattus norvegicus; assay: High dose of compound giving significant reduction and increase in motor activity without pretreatment was determined; motor activity 230% of control was observed at the highest dose; assay type: functional; outline: as §3
Rattus norvegicus [31] = organism: Rattus norvegicus; assay: Low dose of compound giving significant reduction and increase in motor activity without pretreatment was determined; motor activity 32% of control was observed at the lowest dose; assay type: functional; outline: as §3
Rattus norvegicus [32] = assay: Half-maximal decrease of DOPA accumulation (no reserpine pretreatment) in the limbic system of rat brain at dose 0.83 uM/kg; assay type: functional; set-up: scale not given: the % may be the effect or the level left; outline: as §2
Rattus norvegicus [33] = organism: Rattus norvegicus; assay: Low dose of compound giving significant reduction and increase in motor activity without pretreatment was determined; motor activity 74% of control was observed at the lowest dose; assay type: functional; outline: as §3
Rattus norvegicus [34] = assay: Half-maximal decrease of DOPA accumulation (no reserpine pretreatment) in the limbic system of rat brain at dose 213 uM/kg; assay type: functional; set-up: scale not given: the % may be the effect or the level left; outline: as §2
Rattus norvegicus [35] = assay: Half-maximal decrease of DOPA accumulation (no reserpine pretreatment) in the striatum of rat brain at dose 27 uM/kg; assay type: functional; set-up: scale not given: the % may be the effect or the level left; outline: as §2
Rattus norvegicus [36] = assay: Motor activity with reserpine pretreatment at dose 213 uM/kg; assay type: functional
Rattus norvegicus [37] = assay: Motor activity with reserpine pretreatment at dose 7.0 umol/kg; assay type: functional
Outline: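 Test drug dissolved in saline, given sc in the neck (n = 4). Rats placed singly in motility meter cages immediately after dosing. Motor activity recorded as accumulated counts over 0–30 min and compared with controls.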

Rattus norvegicus [38] = assay: Reduction of DOPA accumulation upon reserpine pretreatment in the corpus striatum of rat brain at a dose of 100 umol/kg; assay type: functional
Outline: (§5)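 Test drug dissolved in saline, injected sc in the neck. 30 min later, NSD 1015 100 mg/kg given. Dopa measured in brain portions (limbic, striatal) and expressed as percent reduction from control levels. Student's t test used for statistics.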

Rattus norvegicus [39] = assay: Reduction of DOPA accumulation upon reserpine pretreatment in the limbic system of rat brain at a dose of 100 umol/kg; assay type: functional; outline: as §5
Rattus norvegicus [40] = organism: Rattus norvegicus; assay: High dose of compound giving significant reduction and increase in motor activity without pretreatment was determined; motor activity 55% of control was observed at the highest dose; assay type: functional; outline: as §3
Rattus norvegicus [41] = assay: Motor activity with reserpine pretreatment at dose 14 umol/kg; assay type: functional
Rattus norvegicus [42] = assay: Motor activity with reserpine pretreatment at dose 133 umol/kg; assay type: functional

## Oc1cccc([C@H]2CCCNC2)c1
Rattus norvegicus [1]
  ED50: 14 µmol/kg
Rattus norvegicus [2]
  Accumulated counts: 47

## CC(C)N1CCC[C@H](c2cccc(O)c2)C1
Rattus norvegicus [1]
  ED50: 13 µmol/kg
Rattus norvegicus [3]
  Level: 80
Rattus norvegicus [4]
  Control: 77%
Rattus norvegicus [5]
  Dose: 0.2 µM/kg
Rattus norvegicus [6]
  Level: 89
Rattus norvegicus [7]
  Accumulated counts: 49
Rattus norvegicus [8]
  Control: 85%
Rattus norvegicus [9]
  Level: 70
Rattus norvegicus [10]
  Level: 74

## CC(C)N1CCC[C@@H](c2cccc(O)c2)C1
Rattus norvegicus [11]
  Accumulated counts: 38
Rattus norvegicus [12]
  Control: 74%
Rattus norvegicus [1]
  ED50: 0.45 µmol/kg
Rattus norvegicus [13]
  Control: 76%
Rattus norvegicus [3]
  Level: 51
Rattus norvegicus [14]
  Dose: 13 µM/kg
Rattus norvegicus [15]
  Dose: 0.2 µM/kg
Rattus norvegicus [6]
  Level: 68
Rattus norvegicus [16]
  Level: 60
Rattus norvegicus [10]
  Level: 81

## CCCCN1CCC[C@H](c2cccc(O)c2)C1
Rattus norvegicus [17]
  Dose: 53 µM/kg
Rattus norvegicus [1]
  ED50: 2.2 µmol/kg
Rattus norvegicus [3]
  Level: 52
Rattus norvegicus [18]
  Dose: 3.7 µM/kg
Rattus norvegicus [19]
  Control: 76%
Rattus norvegicus [6]
  Level: 52
Rattus norvegicus [20]
  Control: 72%
Rattus norvegicus [7]
  Accumulated counts: 180
Rattus norvegicus [16]
  Level: 55
Rattus norvegicus [10]
  Level: 58
Rattus norvegicus [21]
  ED50: 2.3 µmol/kg

## CN1CCC[C@@H](c2cccc(O)c2)C1
Rattus norvegicus [1]
  ED50: 10 µmol/kg
Rattus norvegicus [22]
  Control: 48%
Rattus norvegicus [23]
  Dose: 227 µM/kg
Rattus norvegicus [24]
  Accumulated counts: 36
Rattus norvegicus [25]
  Control: 51%

## CCCN1CCC[C@H](c2cccc(O)c2)C1
Rattus norvegicus [1]
  ED50: 1.3 µmol/kg
Rattus norvegicus [26]
  Control: 86%
Rattus norvegicus [3]
  Level: 52
Rattus norvegicus [27]
  Accumulated counts: 78
Rattus norvegicus [6]
  Level: 45
Rattus norvegicus [28]
  Control: 81%
Rattus norvegicus [29]
  Dose: 1.6 µM/kg
Rattus norvegicus [9]
  Level: 59
Rattus norvegicus [10]
  Level: 63
Rattus norvegicus [30]
  Dose: 213 µM/kg

## CCCCN1CCC[C@@H](c2cccc(O)c2)C1
Rattus norvegicus [31]
  Dose: 3.7 µM/kg
Rattus norvegicus [1]
  ED50: 0.77 µmol/kg
Rattus norvegicus [32]
  Control: 84%
Rattus norvegicus [3]
  Level: 103
Rattus norvegicus [6]
  Level: 142
Rattus norvegicus [7]
  Accumulated counts: 63
Rattus norvegicus [16]
  Level: 91
Rattus norvegicus [10]
  Level: 118

## CCCN1CCC[C@@H](c2cccc(O)c2)C1 [PRECLAMOL]
Rattus norvegicus [33]
  Dose: 0.8 µM/kg
Rattus norvegicus [1]
  ED50: 1.7 µmol/kg
Rattus norvegicus [34]
  Control: 95%
Rattus norvegicus [35]
  Control: 147%
Rattus norvegicus [3]
  Level: 100
Rattus norvegicus [6]
  Level: 162
Rattus norvegicus [23]
  Dose: 213 µM/kg
Rattus norvegicus [16]
  Level: 114
Rattus norvegicus [10]
  Level: 145
Rattus norvegicus [36]
  Accumulated counts: 12

## CN1CCc2cccc3c2[C@H]1Cc1ccc(O)c(O)c1-3 [APOMORPHINE]
Rattus norvegicus [1]
  ED50: 0.22 µmol/kg
Rattus norvegicus [21]
  ED50: 0.19 µmol/kg

## Oc1cccc([C@@H]2CCCN(CCc3ccccc3)C2)c1
Rattus norvegicus [1]
  ED50: 0.13 µmol/kg
Rattus norvegicus [37]
  Accumulated counts: 71

## Oc1cccc([C@@H]2CCCNC2)c1
Rattus norvegicus [38]
  Reduction: 26%
Rattus norvegicus [39]
  Reduction: 19%
Rattus norvegicus [22]
  Control: 50%
Rattus norvegicus [40]
  Dose: 227 µM/kg
Rattus norvegicus [25]
  Control: 44%

## Oc1cccc([C@H]2CCCN(CCc3ccccc3)C2)c1
Rattus norvegicus [1]
  ED50: 6.9 µmol/kg
Rattus norvegicus [41]
  Accumulated counts: 26

## CN1CCC[C@H](c2cccc(O)c2)C1
Rattus norvegicus [42]
  Accumulated counts: 88
Rattus norvegicus [1]
  ED50: 2.9 µmol/kg
